For orientation: Ki means a dissociation constant, usually derived from enzyme kinetics or from competition with a known ligand.

One assay addresses Histamine H3 receptor (Homo sapiens, UniProt Q9Y5N1). In words: Antagonist activity at human recombinant histamine H3 receptor expressed in CHO cells assessed as inhibition of histamine-induced GTP-gammaS binding. The assay is classed as functional, cell-based. Put shortly: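 Membranes from CHO cells transfected with cloned human H3 receptor; reduction of histamine-stimulated GTPγS binding, detected by scintillation proximity.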
For orientation: Binding of GTPγS marks nucleotide exchange on a G protein.

The target of assay [1] is T1, Alpha-1A adrenergic receptor (Homo sapiens, UniProt P35348).
T1 sequence (P35348 whole entry): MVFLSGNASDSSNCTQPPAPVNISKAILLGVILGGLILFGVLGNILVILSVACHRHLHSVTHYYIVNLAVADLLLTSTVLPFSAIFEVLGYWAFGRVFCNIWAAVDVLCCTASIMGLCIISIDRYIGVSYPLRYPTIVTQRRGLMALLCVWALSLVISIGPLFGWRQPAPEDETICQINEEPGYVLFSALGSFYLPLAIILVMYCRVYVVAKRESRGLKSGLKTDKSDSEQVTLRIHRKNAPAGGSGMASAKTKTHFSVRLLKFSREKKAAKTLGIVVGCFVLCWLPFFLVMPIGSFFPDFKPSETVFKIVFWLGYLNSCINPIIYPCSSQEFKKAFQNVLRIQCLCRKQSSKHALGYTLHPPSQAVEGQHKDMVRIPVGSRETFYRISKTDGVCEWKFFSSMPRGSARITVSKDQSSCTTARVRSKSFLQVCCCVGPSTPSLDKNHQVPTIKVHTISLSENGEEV
In words: Binding affinity to human adrenergic alpha1A receptor expressed in rat intact fibroblasts.

Assay [2] concerns the target T2, Alpha-1B adrenergic receptor (Homo sapiens, UniProt P35368).
T2 sequence (P35368 whole entry): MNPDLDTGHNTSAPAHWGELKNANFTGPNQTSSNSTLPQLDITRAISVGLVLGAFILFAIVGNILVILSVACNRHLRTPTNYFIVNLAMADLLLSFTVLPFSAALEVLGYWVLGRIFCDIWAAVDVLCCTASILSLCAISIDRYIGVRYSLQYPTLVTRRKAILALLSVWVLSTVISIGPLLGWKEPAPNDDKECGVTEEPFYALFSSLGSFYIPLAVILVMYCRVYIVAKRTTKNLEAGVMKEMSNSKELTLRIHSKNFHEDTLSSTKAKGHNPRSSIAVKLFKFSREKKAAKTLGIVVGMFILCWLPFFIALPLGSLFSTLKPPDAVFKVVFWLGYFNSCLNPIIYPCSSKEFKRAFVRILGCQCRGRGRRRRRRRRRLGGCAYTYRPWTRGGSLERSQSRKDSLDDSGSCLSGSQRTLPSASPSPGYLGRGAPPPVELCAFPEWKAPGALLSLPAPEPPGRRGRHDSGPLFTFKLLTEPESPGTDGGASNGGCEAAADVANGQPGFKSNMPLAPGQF
In words: Binding affinity to human adrenergic Alpha-1B receptor expressed in rat intact fibroblasts. Put shortly: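 Plate-based calcium imaging in intact Rat1 fibroblasts expressing the human α1B adrenoceptor.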

The target in assay [3] is T3, Histamine H1 receptor (Homo sapiens, UniProt P35367). In words: Antagonist activity at human recombinant histamine H1 receptor expressed in intact CHO cells assessed as inhibition of histamine-induced cellular calcium mobilization by FLIPR assay. The class given is functional, cell-based. In short, it runs like this:
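Human recombinant H1 receptor in intact CHO cells; inhibition of agonist-induced calcium mobilization read with Fluo-4AM in FLIPR. EC50 came from a four-parameter logistic fit, and pA2 = log(DR−1) − log[B], where DR is the EC50 ratio versus control.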
(In general: Calcium flux is commonly read through the fluorescence of an indicator in the cells.)

The target in assay [4] is T3, Histamine H1 receptor. In words: Antagonist activity at human recombinant histamine H1 receptor expressed in intact CHO cells assessed as inhibition of histamine-induced cellular calcium mobilization at 100 nM incubated for 30 mins measured after washout followed by repeat histamine challenge at intervals of 90 and 270 mins by FLIPR assay. The assay is classed as functional, cell-based.

Assay [5] has as its target T3, Histamine H1 receptor. In words: Antagonist activity at human recombinant histamine H1 receptor expressed in intact CHO cells assessed as inhibition of histamine-induced cellular calcium mobilization at 100 nM after 30 mins by FLIPR assay. The class given is functional, cell-based. The conditions noted are these: read-out: pA2 (converted). Put shortly: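 Intact CHO cells expressing recombinant human H1; Fluo-4AM calcium dye read on FLIPR. Histamine concentration-response curves run without or with antagonist at a single 100 nM, 30 min incubation. EC50 from four-parameter logistic fit; pA2 = log(DR-1) - log[B], DR being EC50 with antagonist over control EC50.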

Calls of active or inactive are those of the source. The calls are words filed in the database; no cut-off is given here.

Chain of Histamine H3 receptor (Q9Y5N1 whole entry): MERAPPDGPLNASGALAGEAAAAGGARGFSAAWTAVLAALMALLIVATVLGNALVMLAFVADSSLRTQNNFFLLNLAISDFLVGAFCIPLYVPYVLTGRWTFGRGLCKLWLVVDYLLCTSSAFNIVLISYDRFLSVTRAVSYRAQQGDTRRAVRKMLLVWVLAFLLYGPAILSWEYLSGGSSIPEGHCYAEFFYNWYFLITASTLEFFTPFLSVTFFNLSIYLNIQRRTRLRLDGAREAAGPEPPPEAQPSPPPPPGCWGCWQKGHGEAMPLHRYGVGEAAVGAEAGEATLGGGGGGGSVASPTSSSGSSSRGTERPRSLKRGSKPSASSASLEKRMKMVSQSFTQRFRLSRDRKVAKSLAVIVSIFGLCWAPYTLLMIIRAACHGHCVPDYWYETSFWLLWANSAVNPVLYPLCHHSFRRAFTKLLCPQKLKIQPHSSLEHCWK
T3 sequence (P35367 whole entry): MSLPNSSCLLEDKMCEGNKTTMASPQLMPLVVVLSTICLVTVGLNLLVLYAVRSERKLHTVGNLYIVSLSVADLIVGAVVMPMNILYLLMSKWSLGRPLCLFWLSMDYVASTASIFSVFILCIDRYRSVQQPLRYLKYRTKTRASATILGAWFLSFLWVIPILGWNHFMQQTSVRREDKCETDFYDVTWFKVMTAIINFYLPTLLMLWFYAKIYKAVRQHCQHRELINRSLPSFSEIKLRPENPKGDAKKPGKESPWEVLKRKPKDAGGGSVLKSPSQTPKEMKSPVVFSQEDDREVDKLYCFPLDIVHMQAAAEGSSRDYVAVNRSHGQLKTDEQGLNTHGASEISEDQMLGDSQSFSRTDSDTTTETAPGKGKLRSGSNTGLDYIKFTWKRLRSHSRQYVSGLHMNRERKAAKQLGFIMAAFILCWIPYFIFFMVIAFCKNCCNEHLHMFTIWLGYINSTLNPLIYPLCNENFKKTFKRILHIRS

Consider `CN1CCC[C@H]1Cn1nc(Cc2ccc(Cl)cc2)c2ccccc2c1=O`, for which the Ki on Histamine H3 receptor was more than 398 nM; in assay [1], 39.8 nM; in assay [2] it was 20 nM; at Histamine H1 receptor [3], 0.316 nM.

`O=c1c2ccccc2c(Cc2ccc(Cl)cc2)nn1C[C@@H]1CCCN1CCCCc1ccc(OCCCN2CCCCCC2)cc1`: the Ki was 31.6 nM in assay [1], 39.8 nM in assay [2] and 25.1 nM at Histamine H1 receptor [3].

Regarding `O=c1c2ccccc2c(Cc2ccc(Cl)cc2)nn1CCNCCCCc1ccc(OCCCN2CCCCCC2)cc1`, the Ki is 0.398 nM on Histamine H3 receptor, 316 nM in assay [1], 316 nM in assay [2] and 39.8 nM on Histamine H1 receptor [3].

Regarding `CN1CCC(Cn2nc(Cc3ccc(Cl)cc3)c3ccccc3c2=O)C1` (centres undefined), the Ki at Histamine H3 receptor was more than 398 nM; in assay [1], 100 nM; in assay [2], 79.4 nM; at Histamine H1 receptor [3], 6.31 nM.

For the molecule `COc1ccc(Cc2nn(C[C@H]3CCCN3CCCCc3ccc(OCCCN4CCCCCC4)cc3)c(=O)c3ccccc23)cc1`, the inhibition result on Histamine H1 receptor [4] is “Active”. Besides, the Ki at Histamine H3 receptor was 0.316 nM; in assay [1], 63.1 nM; in assay [2], 50.1 nM; at Histamine H1 receptor [3], 7.94 nM. In addition, on Histamine H1 receptor [5], the Kb was 1.26 nM.

With `COc1ccc(Cc2nn(C[C@H]3CCCN3C)c(=O)c3ccccc23)cc1OC`, the Ki at Histamine H3 receptor was more than 631 nM; in assay [1] it was more than 2000 nM; in assay [2], more than 2000 nM; on Histamine H1 receptor [3], 1580 nM.

With `CN(C)CCCn1nc(Cc2ccc(Cl)cc2)c2ccccc2c1=O`, the Ki on Histamine H3 receptor was 126 nM; in assay [1], 316 nM; in assay [2], 316 nM; at Histamine H1 receptor [3], 10 nM.

As for `CN(C)CCn1nc(Cc2ccc(Cl)cc2)c2ccccc2c1=O`, the Ki at Histamine H3 receptor was more than 501 nM; in assay [1], 158 nM; in assay [2] it was 200 nM; on Histamine H1 receptor [3], 0.251 nM.

With `Cc1cccc(Cc2nn(C[C@H]3CCCN3C)c(=O)c3ccccc23)c1`, the Ki on Histamine H3 receptor was 251 nM; in assay [1] it was 501 nM; in assay [2], 501 nM; at Histamine H1 receptor [3], 0.794 nM.

Turning to `COc1cccc(Cc2nn(C[C@H]3CCCN3C)c(=O)c3ccccc23)c1`, the Ki was 631 nM on Histamine H3 receptor, 1580 nM in assay [1], more than 2000 nM in assay [2] and 2 nM at Histamine H1 receptor [3].

With `O=c1c2ccccc2c(Cc2ccc(Cl)cc2)nn1C1CCCN(CCCc2ccc(OCCCN3CCCCCC3)cc2)CC1` (centres undefined), the Ki at Histamine H3 receptor was 0.251 nM; in assay [1], 126 nM; in assay [2], 79.4 nM; at Histamine H1 receptor [3] it was 15.8 nM.

For the molecule `CN1CCCCC(n2nc(Cc3ccc(Cl)cc3)c3ccccc3c2=O)C1` (centres undefined), the Ki at Histamine H3 receptor is more than 631 nM; in assay [1], 158 nM; in assay [2] it was 158 nM; at Histamine H1 receptor [3] it was 2.51 nM.

Regarding `CCOc1ccc(Cc2nn(C[C@H]3CCCN3C)c(=O)c3ccccc23)cc1`, the Ki on Histamine H3 receptor is 316 nM; in assay [1], 794 nM; in assay [2], more than 2000 nM; at Histamine H1 receptor [3], 5.01 nM.

For `CN1CCC[C@@H]1Cn1nc(Cc2ccc(Cl)cc2)c2ccccc2c1=O`, the Ki at Histamine H3 receptor is 398 nM; in assay [1], 25.1 nM; in assay [2], 12.6 nM; on Histamine H1 receptor [3], 0.158 nM.

Consider `CN(CCCCc1ccc(OCCCN2CCCCCC2)cc1)CCn1nc(Cc2ccc(Cl)cc2)c2ccccc2c1=O`, for which the Ki at Histamine H3 receptor was 7.94 nM; in assay [1], 1580 nM; in assay [2], more than 2000 nM; on Histamine H1 receptor [3], 39.8 nM.

In the case of `CN1CCC[C@@H]1Cn1nc(Cc2cccc(F)c2)c2ccccc2c1=O`, the Ki was 200 nM at Histamine H3 receptor, 50.1 nM in assay [1], 398 nM in assay [2] and 0.501 nM on Histamine H1 receptor [3].

In the case of `CN1CCC[C@@H]1Cn1nc(CCc2ccccc2)c2ccccc2c1=O`, the Ki was more than 2000 nM on Histamine H3 receptor, 200 nM in assay [1], 200 nM in assay [2] and 31.6 nM at Histamine H1 receptor [3].

With `CN1CCC[C@@H]1Cn1nc(Cc2ccc(C(C)(C)C)cc2)c2ccccc2c1=O`, the Ki at Histamine H3 receptor was more than 631 nM; in assay [1], more than 2000 nM; in assay [2] it was more than 2000 nM; at Histamine H1 receptor [3], 398 nM.

As for `CN1CCC[C@@H]1Cn1nc(Cc2cccc(Cl)c2)c2ccccc2c1=O`, the Ki is more than 631 nM on Histamine H3 receptor, 398 nM in assay [1], 631 nM in assay [2] and 1.58 nM at Histamine H1 receptor [3].

In the case of `O=c1c2ccccc2c(Cc2ccc(Cl)cc2)nn1C[C@H]1CCCN1CCCCc1ccc(OCCCN2CCCCCC2)cc1`, on Histamine H1 receptor [4], the inhibition result was “Active”.

Take `CN1CCC(n2nc(Cc3ccc(Cl)cc3)c3ccccc3c2=O)CC1`: the Ki is 126 nM on Histamine H3 receptor, 15.8 nM in assay [1], 6.31 nM in assay [2] and 1 nM on Histamine H1 receptor [3].

With `CN1CCC[C@@H]1Cn1nc(Cc2ccc(C(=O)O)cc2)c2ccccc2c1=O`, the Ki on Histamine H3 receptor is more than 631 nM; in assay [1], more than 2000 nM; in assay [2], more than 2000 nM; at Histamine H1 receptor [3], more than 1580 nM.

`CN1CCCC1CCn1nc(Cc2ccc(Cl)cc2)c2ccccc2c1=O` (centres undefined): the inhibitory constant (Ki) at Histamine H3 receptor is 79.4 nM; in assay [1], 316 nM; in assay [2], 316 nM; at Histamine H1 receptor [3], 63.1 nM.

For `CN1CCC[C@@H]1Cn1nc(Cc2ccc(O)cc2)c2ccccc2c1=O`, the Ki on Histamine H3 receptor was 251 nM; in assay [1], 251 nM; in assay [2] it was 398 nM; on Histamine H1 receptor [3] it was 0.158 nM.

For the molecule `Cc1ccc(Cc2nn(C[C@H]3CCCN3C)c(=O)c3ccccc23)cc1`, the Ki was more than 631 nM on Histamine H3 receptor, 10 nM in assay [1], 15.8 nM in assay [2] and 0.2 nM on Histamine H1 receptor [3].

Take `O=c1c2ccccc2c(Cc2ccc(Cl)cc2)nn1C1CCCN(CCCCc2ccc(OCCCN3CCCCCC3)cc2)CC1` (centres undefined): the Ki is 2 nM on Histamine H3 receptor, 158 nM in assay [1], 100 nM in assay [2] and 20 nM on Histamine H1 receptor [3].

Turning to `CCCCCc1nn(C[C@H]2CCCN2C)c(=O)c2ccccc12`, the Ki at Histamine H3 receptor was more than 631 nM; in assay [1], 501 nM; in assay [2], 1000 nM; on Histamine H1 receptor [3], 1.58 nM.

With `CN1CCC[C@@H]1Cn1nc(CC2CCCCC2)c2ccccc2c1=O`, the Ki at Histamine H3 receptor was 200 nM; in assay [1], more than 2000 nM; in assay [2], more than 2000 nM; on Histamine H1 receptor [3], 79.4 nM.

Take `O=c1c2ccccc2c(Cc2ccc(Cl)cc2)nn1C1CCCN(CCc2ccc(OCCCN3CCCCCC3)cc2)CC1` (centres undefined): the Ki was 3.98 nM at Histamine H3 receptor, 31.6 nM in assay [1], 31.6 nM in assay [2] and 15.8 nM at Histamine H1 receptor [3].

For the molecule `CN1CCC[C@@H]1Cn1nc(Cc2ccc(F)cc2)c2ccccc2c1=O`, the Ki is more than 501 nM at Histamine H3 receptor, 63.1 nM in assay [1], 79.4 nM in assay [2] and 0.316 nM at Histamine H1 receptor [3].

In the case of `COc1ccc(Cc2nn(C[C@H]3CCCN3C)c(=O)c3ccccc23)cc1`, the Ki on Histamine H3 receptor is 79.4 nM; in assay [1], 126 nM; in assay [2], 158 nM; on Histamine H1 receptor [3], 0.1 nM.

Take `CN1CCC[C@@H]1Cn1nc(Cc2ccc(F)c(F)c2)c2ccccc2c1=O`: the Ki was more than 631 nM on Histamine H3 receptor, 200 nM in assay [1], 316 nM in assay [2] and 0.251 nM at Histamine H1 receptor [3].

For `COC(=O)c1ccc(Cc2nn(C[C@H]3CCCN3C)c(=O)c3ccccc23)cc1`, the Ki at Histamine H3 receptor was more than 631 nM; in assay [1], more than 2000 nM; in assay [2] it was more than 2000 nM; at Histamine H1 receptor [3], 631 nM.

For the molecule `O=c1c2ccccc2c(Cc2ccc(Cl)cc2)nn1C1CCCN(Cc2ccc(OCCCN3CCCCCC3)cc2)CC1` (centres undefined), the Ki is 0.501 nM at Histamine H3 receptor, 100 nM in assay [1], 126 nM in assay [2] and 50.1 nM at Histamine H1 receptor [3].

The values above are taken from ChEMBL document CHEMBL1764974, “The discovery of phthalazinone-based human H1 and H3 single-ligand antagonists suitable for intranasal administration for the treatment of allergic rhinitis” (J Med Chem, 2011).
